In general, bioavailability refers to dose-corrected exposure relative to a reference, in per cent. A low value points to little systemic uptake. One may read the clearance as the volume of plasma or blood freed of the substance per unit of time. By IC50 is commonly meant the concentration at which inhibition is half-maximal. A lower IC50 goes with inhibition by little substance. In general, pKa refers to the pH at which an ionisable group is half protonated. Low values mean a group that gives up its proton readily, high ones a group that holds its proton tightly.

Here are results for six compounds from ChEMBL document CHEMBL1137097, “Discovery of potent and orally bioavailable N,N'-diarylurea antagonists for the CXCR2 chemokine receptor” (Bioorg Med Chem Lett, 2004).

Each structure is given as a SMILES string.

Data set [1] is described as follows: Oral bioavailability in rat. The note with it: in vivo. It counts as ADME, organism-based. The essentials: (§1)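 Male Sprague–Dawley rats, n=3 per study, in an iv/po crossover design. Dosed in aqueous solution with 1% DMSO and up to 20% hydroxypropyl-beta-cyclodextrin, 4 and 8 µmol/kg for iv and po. Lateral tail vein blood sampling. Plasma drug measured by LC/MS/MS, lower limit of quantification >10ng/mL.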

Data set [2] in a line: Plasma clearance in rat. The class given is ADME, organism-based. The essentials: as §1
Data set [3] has as its target T1, C-X-C chemokine receptor type 2 (Homo sapiens, UniProt P25025).
T1 sequence (P25025 whole entry): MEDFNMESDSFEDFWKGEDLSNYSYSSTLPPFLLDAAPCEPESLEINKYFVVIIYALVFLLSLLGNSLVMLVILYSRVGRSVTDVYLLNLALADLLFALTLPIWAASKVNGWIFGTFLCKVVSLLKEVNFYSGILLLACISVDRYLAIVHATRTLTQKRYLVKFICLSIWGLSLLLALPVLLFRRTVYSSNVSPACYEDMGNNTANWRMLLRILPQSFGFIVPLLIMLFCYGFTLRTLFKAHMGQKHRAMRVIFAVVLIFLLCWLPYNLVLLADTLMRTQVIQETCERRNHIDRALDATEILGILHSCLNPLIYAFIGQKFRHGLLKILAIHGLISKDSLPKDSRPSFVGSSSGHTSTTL
The experiment in a line: Concentration required to inhibit [125I]IL-8 binding towards C-X-C chemokine receptor type 2 of human expressed in CHO cells. The class given is cell-based. The essentials:
(§2)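 SPA binding on membranes from CHO cell lines expressing CXCR1 or CXCR2. Competition against radiolabeled human recombinant [125I]-IL-8 at 0.23nM. Values are the mean of three individual experiments.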

The nature of data set [4]: pKa value was determined. It counts as physicochemical. The essentials: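 pKa calculated in silico, not measured experimentally.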
In data set [5] the target is T2, C-X-C chemokine receptor type 1 (Homo sapiens, UniProt P25024).
T2 sequence (P25024 whole entry): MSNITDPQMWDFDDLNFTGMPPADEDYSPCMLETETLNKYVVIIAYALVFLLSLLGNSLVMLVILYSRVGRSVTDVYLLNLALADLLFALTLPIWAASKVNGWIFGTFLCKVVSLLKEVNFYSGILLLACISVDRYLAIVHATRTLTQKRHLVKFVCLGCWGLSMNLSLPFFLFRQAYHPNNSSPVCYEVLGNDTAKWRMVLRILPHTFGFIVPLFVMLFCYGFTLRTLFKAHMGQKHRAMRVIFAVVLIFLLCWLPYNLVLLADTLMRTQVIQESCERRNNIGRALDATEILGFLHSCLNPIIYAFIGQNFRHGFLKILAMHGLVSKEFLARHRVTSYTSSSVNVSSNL
The experiment in a line: Concentration required to inhibit [125I]-IL-8 binding towards C-X-C chemokine receptor type 1 of human expressed in CHO cells. It counts as cell-based. Summed up: as §2

A short description of data set [6]: In vitro intrinsic clearance of urea in human liver microsomes in presence of UDPGA. The class given is ADME, Microsome. The essentials:
(§3)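 Rat or human liver microsomes at 0.5mg microsomal protein/mL, run with or without UDPGA. Final compound 0.5–1 µM. Substrate loss followed by LC/MS/MS over a 30-min incubation. CLint taken from the slope of substrate disappearance versus time.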
(In general: Microsomes from liver hold many membrane-bound enzymes, among them those of drug oxidation.)

The nature of data set [7]: In vitro intrinsic clearance of urea in rat liver microsomes in absence of UDPGA. It counts as ADME, Microsome. The essentials:
as §3

Data set [8] in a line: In vitro intrinsic clearance of urea in human liver microsomes in absence of UDPGA. It counts as ADME, Microsome. Summed up: as §3
Data set [9] in a line: In vitro intrinsic clearance of urea in rat liver microsomes in presence of UDPGA. The class given is ADME, Microsome. The essentials: as §3

`CN(C)S(=O)(=O)c1c(Cl)ccc(NC(=O)Nc2ccccc2Br)c1O` registered a bioavailability in [1] of 100%. This compound gave a clearance in [2] of 23.4 mL/min/kg. The figures for the IC50 in [3] and in [5] were 12 nM and 4320 nM, respectively. The compound further showed a pKa in data set [4] of 6.19.

`O=C(Nc1ccccc1Br)Nc1ccc(Cl)c(Cl)c1O`: the bioavailability in data set [1] stood at 13%. In addition, the clearance in [2] was determined as 73.6 mL/min/kg. In addition, the IC50 turned out to be 63 nM in [3] and 13400 nM in data set [5]. The same compound registered a pKa in [4] of 7.24.

Compound `Cl.NCc1c(Cl)ccc(NC(=O)Nc2ccccc2Br)c1O` showed a bioavailability in [1] of 67%. The compound further displayed a clearance in [2] of 104 mL/min/kg. In addition, the IC50 in [3] worked out at 114 nM; in data set [5] it was 30000 nM. This compound also displayed a pKa in [4] of 6.85.

For the compound `O=C(Nc1ccc(Cl)cc1O)Nc1ccccc1Br`, the bioavailability in [1] came to 6.6%. The clearance in data set [2] is 323 mL/min/kg. For the same compound, in [3], the IC50 worked out at 906 nM. The compound further showed a pKa in data set [4] of 8.24.

For `NS(=O)(=O)c1c(Cl)ccc(NC(=O)Nc2ccccc2Br)c1O`, the bioavailability in [1] is 86%. Also, the CL in data set [6] is reported as 1.5 ml min-1 g-1 liver; in data set [7] it was 1.5 ml min-1 g-1 liver; in [8] it was 0.74 ml min-1 g-1 liver; in data set [9], 5.3 ml min-1 g-1 liver. For the same compound, the clearance in [2] is 16.1 mL/min/kg. The IC50 came to 7 nM in [3] and 1370 nM in data set [5]. This compound also came in with a pKa in [4] of 6.12.

In turn, `NC(=O)c1c(Cl)ccc(NC(=O)Nc2ccccc2Br)c1O` showed a bioavailability in [1] of 3.6%. The CL in data set [6] was found to be 1.5 ml min-1 g-1 liver; in [7] it was 1.5 ml min-1 g-1 liver; in data set [8], 0.74 ml min-1 g-1 liver; in data set [9], 5.3 ml min-1 g-1 liver. This compound also returned a clearance in [2] of 105 mL/min/kg. In addition, the IC50 in [3] worked out at 10 nM; in data set [5] it was 6040 nM. The compound also gave a pKa in data set [4] of 7.11.
